Laboratory results from ChEMBL document CHEMBL4257545, “Synthesis of novel perillyl-dihydropyrimidinone hybrids designed for antiproliferative activity” (Medchemcomm, 2018).
Active and inactive are the calls of the source.

Legend:
Type in all cases: functional, cell-based
OVCAR-3 = assay: Antiproliferative activity against human OVCAR3 cells at 25 uM after 48 hrs by sulforhodamine B assay
Procedure, shortened: (§1)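 Growth-inhibition profile of each tumour line at a single compound concentration of 25 μM. Cells were treated in DMSO/RPMI (final DMSO 0.2%) for 48 h at 37 °C, 5% CO2. Cells were fixed with 50% TCA before and after exposure. Cellular protein was quantified by sulforhodamine B staining at 540 nm.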

MCF7 = assay: Antiproliferative activity against human MCF7 cells at 25 uM after 48 hrs by sulforhodamine B assay; procedure, shortened: as §1
NCI/ADR-RES = assay: Antiproliferative activity against human NCI/ADR-RES cells at 25 uM after 48 hrs by sulforhodamine B assay; procedure, shortened: as §1
UACC-62 = assay: Antiproliferative activity against human UACC62 cells at 25 uM after 48 hrs by sulforhodamine B assay; procedure, shortened: as §1
HT-29 = assay: Antiproliferative activity against human HT-29 cells at 25 uM after 48 hrs by sulforhodamine B assay; procedure, shortened: as §1
PC-3 = assay: Antiproliferative activity against human PC3 cells at 25 uM after 48 hrs by sulforhodamine B assay; procedure, shortened: as §1
786-0 = assay: Antiproliferative activity against human 786-0 cells at 25 uM after 48 hrs by sulforhodamine B assay; procedure, shortened: as §1

Measured: Activity

CCOC(=O)C1=C(C)NC(=O)NC1c1cccc(O)c1 (configuration not stated)
active: OVCAR-3 | MCF7 | NCI/ADR-RES | UACC-62 | HT-29 | PC-3 | 786-0
